Results as given in ChEMBL document CHEMBL1144550, “Molecular probes of DNA bulges: functional assay and spectroscopic analysis” (Bioorg Med Chem, 2007).
The source made the active and inactive calls. The calls are words filed in the database; no cut-off is given here.

Legend:
[1] = Effect on DNA binding assessed as binding to HT3AGTA synthetic oligo sequence code by measuring fluorescence stimulation due to AT base pairs next to bulge in bulge binding assay; design: species or system Homo sapiens
Procedure, shortened: (§1)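 Dissociation constants for a panel of 17 synthetic bulged oligos, taken from changes in drug fluorescence in emission spectra (excitation 360 nm, emission 480 nm) at 5 °C. Binding appears either as quenching or as stimulation of drug fluorescence. Values are given with standard deviations.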

[2] = molecular target: DNA polymerase I Klenow fragment (Escherichia coli) (UniProt P00582); assay: Induction of slipped DNA synthesis assessed as incorporation of [32P]TMP at 40 uM
[3] = Effect on DNA binding assessed as binding to HT3CGTA synthetic oligo sequence code by measuring fluorescence stimulation due to AT base pairs next to bulge in bulge binding assay; design: species or system Homo sapiens; procedure, shortened: as §1
[4] = Effect on DNA binding assessed as binding to HT4AGTT synthetic oligo sequence code by measuring fluorescence stimulation due to AT base pairs next to bulge in bulge binding assay; design: species or system Homo sapiens; procedure, shortened: as §1
[5] = Effect on DNA binding assessed as binding to HT3GATC synthetic oligo sequence code by measuring fluorescence quenching due to GC base pairs next to bulge in bulge binding assay; design: species or system Homo sapiens; procedure, shortened: as §1
[6] = Effect on DNA binding assessed as binding to HT3AGCTT synthetic oligo sequence code by measuring fluorescence stimulation due to AT base pairs next to bulge in bulge binding assay; design: species or system Homo sapiens; procedure, shortened: as §1
[7] = Effect on DNA binding assessed as binding to HT3GGTT synthetic oligo sequence code by measuring fluorescence quenching due to GC base pairs next to bulge in bulge binding assay; design: species or system Homo sapiens; procedure, shortened: as §1
[8] = species on record: Homo sapiens; assay: Effect on DNA binding assessed as binding to DA12:DAc12 synthetic oligo sequence code by measuring fluorescence quenching due to GC base pairs next to bulge in bulge binding assay; procedure, shortened: as §1
[9] = Effect on DNA binding assessed as binding to HT3AT synthetic oligo sequence code by measuring fluorescence stimulation due to AT base pairs next to bulge in bulge binding assay; design: species or system Homo sapiens; procedure, shortened: as §1
[10] = Effect on DNA binding assessed as binding to DA12:BA14 synthetic oligo sequence code by measuring fluorescence stimulation due to AT base pairs next to bulge in bulge binding assay; design: species or system Homo sapiens; procedure, shortened: as §1
[11] = Effect on DNA binding assessed as binding to HT3GGTA synthetic oligo sequence code by measuring fluorescence quenching due to GC base pairs next to bulge in bulge binding assay; design: species or system Homo sapiens; procedure, shortened: as §1
[12] = Effect on DNA binding assessed as binding to HT3GGTC synthetic oligo sequence code by measuring fluorescence quenching due to GC base pairs next to bulge in bulge binding assay; design: species or system Homo sapiens; procedure, shortened: as §1
[13] = Effect on DNA binding assessed as binding to HT3AGTT synthetic oligo sequence code by measuring fluorescence stimulation due to AT base pairs next to bulge in bulge binding assay; design: species or system Homo sapiens; procedure, shortened: as §1
[14] = Effect on DNA binding assessed as binding to HT3GTTG synthetic oligo sequence code by measuring fluorescence quenching due to GC base pairs next to bulge in bulge binding assay; design: species or system Homo sapiens; procedure, shortened: as §1
[15] = Effect on DNA binding assessed as binding to HT3CGTC synthetic oligo sequence code by measuring fluorescence quenching due to GC base pairs next to bulge in bulge binding assay; design: species or system Homo sapiens; procedure, shortened: as §1
[16] = Effect on DNA binding assessed as binding to HT3AGT synthetic oligo sequence code by measuring fluorescence stimulation due to AT base pairs next to bulge in bulge binding assay; design: species or system Homo sapiens; procedure, shortened: as §1
[17] = Effect on DNA binding assessed as binding to HT3AGTC synthetic oligo sequence code by measuring fluorescence quenching due to GC base pairs next to bulge in bulge binding assay; design: species or system Homo sapiens; procedure, shortened: as §1
[18] = Effect on DNA binding assessed as binding to HT3TGTA synthetic oligo sequence code by measuring fluorescence stimulation due to AT base pairs next to bulge in bulge binding assay; design: species or system Homo sapiens; procedure, shortened: as §1
[19] = species on record: Homo sapiens; assay: Effect on slipped DNA synthesis assessed as enhanced synthesis at 40 uM relative to control
[20] = Effect on DNA binding assessed as binding to HT3GGTA synthetic oligo sequence code by measuring fluorescence stimulation due to AT base pairs next to bulge in bulge binding assay; design: species or system Homo sapiens; procedure, shortened: as §1
[21] = Effect on DNA binding assessed as binding to HT3AGTC synthetic oligo sequence code by measuring fluorescence stimulation due to AT base pairs next to bulge in bulge binding assay; design: species or system Homo sapiens; procedure, shortened: as §1

| SMILES | Kd [1] [µM] | Activity [2] [cpm] | Kd [3] [µM] | Kd [4] [µM] | Kd [5] [µM] | Kd [6] [µM] | Kd [7] [µM] | Activity [8] | Kd [9] [µM] | Kd [10] [µM] | Kd [12] [µM] | Kd [13] [µM] | Kd [14] [µM] | Kd [15] [µM] | Kd [16] [µM] | Kd [18] [µM] | Activity [19] | further results |
| --- | --- | --- | --- | --- | --- | --- | --- | --- | --- | --- | --- | --- | --- | --- | --- | --- | --- | --- |
| CN[C@H]1[C@@H](O[C@H]2c3cc4ccccc4cc3[C@H]3[C@@H]2CC[C@]32C(=O)C=Cc3ccc(OC)cc32)O[C@H](C)[C@H](O)[C@@H]1O | 0.22 | 75000 | 0.11 | 0.11 | 0.24 | 2.1 | 0.14 | inactive | 10 | 0.6 | 0.1 | 0.08 | 0.16 | 0.15 | 8.4 | 1.13 | 31.8 | Kd [11]: 0.29 µM; Kd [17]: 0.29 µM |
| CN[C@H]1[C@@H](O[C@@H]2c3cc4ccccc4cc3[C@@H]3[C@H]2CC[C@@]32C(=O)C=Cc3ccc(OC)cc32)O[C@H](C)[C@H](O)[C@@H]1O | 1.4 | 37000 | 0.16 | 0.24 | 0.15 | 1.7 | 0.11 | inactive | 13 | 0.8 | 0.16 | 0.13 | 0.3 | 0.17 | 4.1 | 0.55 | 15.7 | Kd [20]: 1.96 µM; Kd [21]: 0.26 µM |
